Results published in ChEMBL document CHEMBL2021907, “Amyrisins A-C, O-prenylated flavonoids from Amyris madrensis” (J Nat Prod, 2012).
Activity calls are given as the source filed them. The calls are words filed in the database; no cut-off is given here.

Experiments:
[1] = tested on: PC-3; test: Cytotoxicity against human PC3 cells after 48 hrs by SRB assay; assay type: functional, cell-based; details: PC-3, 48 h
Procedure, shortened: (§1)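 SRB assay over 48 h, with a concentration range up to 50 μM, in cells pre-plated at set densities. PC-3 cells were grown in RPMI 1640 with 10% FBS and 50 µg/mL gentamicin. DU 145 cells were grown in Richter's IMEM with 10% FBS and 25 µg/mL gentamicin. The IC50 is the 50% growth-inhibition concentration, averaged over two independent triplicate experiments.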

[2] = tested on: DU-145; test: Cytotoxicity against human DU145 cells after 48 hrs by SRB assay; assay type: functional, cell-based; details: DU-145, 48 h; procedure, shortened: as §1
[3] = organism: Homo sapiens; test: Disruption of microtubules in human MDA-MB-435 after 1 hr by immunoblotting technique
[4] = tested on: PC-3; test: Cytotoxicity against human PC3 cells at 50 uM after 48 hrs by SRB assay; assay type: functional, cell-based; procedure, shortened: as §1
[5] = tested on: PC-3; test: Effect on cell cycle distribution in human PC3 cells at 50 uM after 18 hrs by flow cytometry; assay type: functional, cell-based

| Activity [3] | SMILES | IC50 [1] [µM] | IC50 [2] [µM] | Activity [4] | Activity [5] |
| --- | --- | --- | --- | --- | --- |
| inactive | C=C(C)C(O)COc1ccc(-c2cc(=O)c3c(O)c(OC)c(O)cc3o2)cc1 (stereo unspecified) [AMYRISIN B] | 17.5 | 17.5 | – | – |
| inactive | COc1c(O)cc2oc(-c3ccc(OCC=C(C)C)cc3)cc(=O)c2c1O | – | – | inactive | – |
| inactive | COc1cc(-c2cc(=O)c3c(O)c(OC)c(O)cc3o2)ccc1OCC=C(C)C [AMYRISIN C] | 23 | 23 | – | inactive |

| SMILES | Activity [3] | IC50 [1] [µM] | IC50 [2] [µM] | Activity [4] | Activity [5] |
| --- | --- | --- | --- | --- | --- |
| O=C1OC[C@@H]2Cc3cc4c(cc3[C@@H](c3ccc5c(c3)OCO5)[C@@H]12)OCO4 [POLYGAMAIN] | Active | 0.0706 | – | – | – |
